# Only some compounds are listed: those with a hit (about 2.5% of all), similar ones and a draw of the others.
# TCR-CD3 inh – inhibitors of human TCR-CD3 interaction, primary screen, biochemical, fluorescence, TAMRA-labeled TCR probe | inhibition, % at 9.4 µM | T-cell receptor (TCR) | 0.37% of 360,000 active;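 also: recombinant mutant TCR 2C K166C tagged with TAMRA read by polarization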
# mABHD4 FP – ABHD4 inhibitors, primary screen, biochemical, fluorescence polarization, mouse; 0.54% of 370,000 active; AID 720543, 2013; (Lyso)-N-acylphosphatidylethanolamine lipase (Mus musculus), Q8VD66; inhibition, % at 8.92 µM; purified mABHD4, FP-Rh probe fluorescence polarization;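 active = inhibition exceeding the mean over every tested compound plus 3 SD, cut at about 30% in these data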
#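 assay system = mABHD4 protein | compound dosing = single nominal dose of 8.92 µM, 0.89% DMSO final | read-out basis = percent inhibition of probe binding, normalized to plate controls | schedule = Enzyme–compound pre-incubation 45 min, then probe 60 min, both 25 °C | detection = fluorescence polarization, excitation 525 nm, emission 598 nm, BODIPY TMR filters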
# HTRA1 inhibitor – HTRA1 serine protease inhibitors, primary screen, biochemical, fluorescence polarization, HTS | inhibition, % at 5.96 µM | 0.5% of 340,000 active | recombinant HTRA1, FP-rhodamine activity-based probe | Q92743; in the data active = inhibition above about 36%
# Target sequence (Q92743 whole entry, looked up): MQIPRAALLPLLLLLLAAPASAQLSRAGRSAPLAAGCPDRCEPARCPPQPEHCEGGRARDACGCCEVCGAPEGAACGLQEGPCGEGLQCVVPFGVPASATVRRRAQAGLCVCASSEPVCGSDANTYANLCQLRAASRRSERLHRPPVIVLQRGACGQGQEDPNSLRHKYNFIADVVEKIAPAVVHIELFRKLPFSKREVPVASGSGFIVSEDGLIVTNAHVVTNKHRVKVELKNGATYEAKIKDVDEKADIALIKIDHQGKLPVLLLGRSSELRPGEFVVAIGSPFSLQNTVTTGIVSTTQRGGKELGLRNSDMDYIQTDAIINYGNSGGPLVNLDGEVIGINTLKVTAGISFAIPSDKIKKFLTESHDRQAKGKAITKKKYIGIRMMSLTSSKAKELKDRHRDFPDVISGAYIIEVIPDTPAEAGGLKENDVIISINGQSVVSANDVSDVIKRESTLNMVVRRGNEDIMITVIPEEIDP
# PRMT1 inh – PRMT1 methyltransferase inhibitors, primary screen, biochemical, fluorescence polarization; Protein arginine N-methyltransferase 1 (Homo sapiens), Q99873; recombinant PRMT1, activity-based probe fluorescence polarization; inhibition, % at 2.79 µM; 1.3% of 370,000 active; AID 652257, 2013;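 active = inhibition above about 21% made by adding two undisclosed values, limit read from the data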
# SIAE primary – human SIAE inhibitors, primary screen, biochemical, fluorescence polarization, FP-Rh probe, 1536-well HTS | 0.69% of 370,000 active | SIAE FP-Rh probe binding | Sialate O-acetylesterase (Homo sapiens), Q9HAT2 | inhibition, % at 9.66 µM;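 active = inhibition above a cutoff: mean of compounds within the control limits plus 3 SD of those, cut at about 17% in these data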
# BSA probe FL – compounds interfering with TAMRA-BSA probe, counter-screen for TCR-CD3 interaction inhibitor project, biochemical, fluorescence, TAMRA-labeled BSA; AID 652035, 2013; inhibition, % at 9.4 µM; TAMRA-labeled BSA probe fluorescence counterscreen; 10% of 1,200 active; shares compounds with TCR-CD3 inh; in the data active = inhibition above about 23%
# TCR-CD3 inh conf – TCR-CD3 interaction inhibitors, retest, confirmation, biochemical, fluorescence, TAMRA-labeled TCR probe | inhibition, % at 9.4 µM | TAMRA-labeled TCR probe fluorescence binding assay | shares compounds with TCR-CD3 inh | AID 652036, 2013 | 48% of 1,200 active
# Numbers stand for hits; – = inactive; · = not tested or not shown. Rule as the data show it, unless noted: active = inhibition above about 19%; inactive = the rest.
SMILES,TCR-CD3 inh,mABHD4 FP,HTRA1 inhibitor,PRMT1 inh,SIAE primary,BSA probe FL,TCR-CD3 inh conf
O=C1c2ccccc2C(c2nnnn2-c2ccc3c(c2)OCCO3)N1Cc1ccco1 (stereo not given),25,–,·,–,–,–,–
O=C(NNC(=O)C1CCN(S(=O)(=O)c2c(Cl)cccc2Cl)CC1)c1ccccc1O,31.0,–,–,–,–,–,27.4
CCN1C=C(Cc2ccccc2C)C2=C(C1)C(c1ccccc1C)C(C#N)=C(N)O2 (stereo not given),–,–,–,–,–,·,·
COc1ccc(CNC(=O)c2nc(S(=O)(=O)Cc3ccccc3)ncc2Cl)cc1,–,–,–,–,–,·,·
O=C(CSc1ccccc1)NNC(=O)c1ccccc1O,19,–,–,–,–,–,26
CC(C)C[C@H]1CN(CCCC[C@@H]2CNC(=O)C(=O)N2CCc2ccccc2)C(=O)C(=O)N1CCc1ccccc1,–,–,·,–,–,·,·
N#CCC(=O)Nc1ccc(C(=O)NCCC(c2ccccc2)c2ccccc2)cc1,21,–,–,–,–,–,–
COC(=O)[C@]12C[C@H](CC(=O)NCCCN3CCCC3=O)C(=O)N(CCc3ccc(OC)c(OC)c3)C1=C[C@H](C1CCCC1)O[C@@H]2C,·,–,·,–,–,·,·
COC(=O)[C@@H]1CCCN1C(=O)CCc1nnc(CCC2CCCCC2)o1,–,–,–,–,–,·,·
O=C(NN1C(=O)/C(=C/c2cccc(O)c2)SC1=S)c1ccccc1O,27.9,–,–,–,–,–,–
O=C(CN1CCN(c2ccc(O)cc2)CC1)NC(=O)NCc1ccco1,–,–,–,–,–,·,·
CC(OC(=O)c1ccc(NC(=O)CC#N)cc1)C(=O)Nc1nc(-c2ccccc2)cs1 (stereo not given),35,–,–,–,–,–,–
COc1ccc(C=NCCc2ccc(OC)c(OC)c2)cc1OC,–,–,–,–,–,·,·
O=C(COC(=O)COc1ccccc1Cc1ccccc1)Nc1cccnc1Cl,–,–,–,–,–,·,·
O=C(Nc1nnc([C@H]2C[C@H](O)[C@@H](CO)O2)s1)c1cccc(Oc2ccccc2)c1,21,–,·,–,–,–,–
CCOc1ccc(S(=O)(=O)NCCC(=O)NCCCSc2ccccc2)cc1,43.2,–,–,–,–,–,–
CN1OC[C@@H]2CN(Cc3ccccc3)[C@H](c3cccc(-c4ccc(C#N)cc4)c3)C[C@@H]21,24.0,–,–,–,–,–,–
Cc1ccc(C(=O)/C=C/NNC(=O)c2ccccc2O)cc1,19.0,–,–,–,–,–,–
O=C(N/N=C/c1cc(Cl)cc([N+](=O)[O-])c1O)c1cccc(S(=O)(=O)N2CCOCC2)c1,41.3,–,–,–,–,–,58.1
CC(=O)NC(Cc1c[nH]c2ccccc12)C(=O)N/N=C/c1ccccc1 (stereo not given),–,–,–,–,–,·,·
O=C(N/N=C/c1cc([N+](=O)[O-])ccc1O)c1ccc(COc2ccc3c(c2)CCC3)o1,45.1,–,–,–,–,–,–
COC(=O)Cc1csc(Nc2ccc(Cl)cc2)n1,–,–,–,–,–,·,·
CCOC(=O)C1=c2s/c(=C\c3ccncc3)c(=O)n2C(N)=C(C(=O)OC)C1c1ccncc1 (stereo not given),–,–,–,–,–,·,·
CCOc1ccc(CNc2ccc(S(N)(=O)=O)cc2)cc1,152.4,–,–,–,–,–,–
O=C(COc1ccc(Cl)cc1Cl)NC(=S)N1CCCc2ccccc21,–,–,–,–,–,·,·
SMILES,TCR-CD3 inh,mABHD4 FP,HTRA1 inhibitor,PRMT1 inh,SIAE primary,BSA probe FL,TCR-CD3 inh conf
CC(C)CC1NC(=O)c2ccc(Cl)cc2-n2c1nc1cc(F)ccc1c2=O (stereo not given),169.5,–,·,–,–,–,–
Cc1ccc(CN2C(=O)N/C(=C/c3ccc(-c4ccc(C(=O)O)cc4)o3)C2=O)cc1,–,–,–,–,–,·,·
O=[N+]([O-])c1ccc(SCCc2ccccn2)cc1,–,–,–,–,–,·,·
O=[N+]([O-])C1=CC=C2C(=NC3(CCCCC3)N2O)C1=NC1CCCCC1,56,–,–,–,–,–,–
S=c1[nH]c(-c2ccccc2)cn1/N=C/c1ccccc1Br,–,–,–,–,–,·,·
O=C(NNC(=O)c1ccc2ccccc2c1O)NC1CCCCC1,20,–,–,–,–,–,21
CC1CN(S(=O)(=O)c2cc(C(=O)NCCC3=CCCCC3)ccc2Cl)CC(C)O1 (stereo not given),–,–,–,–,–,·,·
COCCOC(=O)c1c(C)oc2ccc(O)c(CN3CCC(C)CC3)c12 (tested in a mixture with another compound),–,–,–,–,–,·,·
CCOC(=O)c1ccc(N2C(=O)CC(NC3CCN(C(=O)c4ccc(F)cc4)CC3)C2=O)cc1 (stereo not given),–,–,–,–,–,·,·
CCOc1ccc(C(=O)CCC(=O)NNC(=O)c2ccccc2O)cc1,29,–,–,–,–,–,26
O=C(CCc1ccccc1)NNC(=O)c1cc(Cl)ccc1O,24,–,–,–,–,49,47
O=C(NCC1(N2CCOCC2)CCCCC1)c1ccc(S(=O)(=O)Nc2ccccc2F)cc1,–,–,–,–,–,·,·
O=C(N/N=C/c1cc(Cl)cc([N+](=O)[O-])c1O)c1ccc2c(c1)OCO2,41.0,–,–,–,–,–,47.2
COc1cc(NC(=O)COC(=O)c2cnccn2)c(C)cc1[N+](=O)[O-],–,–,–,–,–,·,·
Cc1cccc(OCC(=O)N(Cc2ccccc2)c2c(N)n(Cc3ccccc3)c(=O)[nH]c2=O)c1,–,–,–,–,–,·,·
Cc1ccc(NC(=O)CSCC(=O)NC2=NCCS2)cc1,–,–,–,–,–,·,·
CC1(C)CC(N=C2C([N+](=O)[O-])=CC=C3C2=NC2(CCCCC2)N3O)CC(C)(C)N1,–,–,–,–,–,·,·
C[C@@H]1ON(C)[C@H]2C[C@H]3c4[nH]c5c(-c6ccccc6)cccc5c4CCN3C[C@@H]12,–,–,·,–,–,·,·
COCCNC(=O)c1ccc(N2CC3CC(C2)c2cccc(=O)n2C3)c(NC(=O)c2ccccc2Br)c1 (stereo not given),49.1,–,–,–,–,–,–
COc1ccc(NS(=O)(=O)c2cccc(C(=O)NNC(=O)CNC(=O)c3cccc(C)c3)c2)cc1,–,–,–,–,–,·,·
